We go through 18 molecules from PubChem BioAssay.

Assay [1] in a line: reduced viability of SK-BR-3 breast cancer cells – cell-based, 24 h, human, pilot screen (AID 572;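 active = viability at or below 10% of carrier control in both of two separate runs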;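 note: compound exposure lasted between 18 and 24 h rather than exactly 24 h; 100% = carrier-treated control wells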). The conditions noted are these: SK-BR-3 viability, CellTiter-Glo luminescence, at 10 µM, stronger effect = lower value. On the technique in general: ATP-based viability assays read luminescence as a measure of living cells.
Assay [2] can be described thus: HUVEC growth inhibition – cell-based, human, primary screen (AID 575;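 active = viability at or below 30% in both replicate assays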;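 note: 100% = median of untreated cell wells with 0.1% DMSO on each plate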). The conditions noted are these: HUVEC proliferation, CellTiter-Glo luminescence, 72 h; at 10 µM; stronger effect = lower value. In outline: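 Assay system: primary human umbilical vein endothelial cells / Buffer or medium: endothelial basal medium with 2% FBS plus growth supplements / Compound dosing: one dose, 10 µM final, 0.1% DMSO / Timing: 72 h treatment at 37 °C / Signal: CTG luminescence / Benchmarks: 32 DMSO-only cell-control wells (high), 32 MePR drug-control wells (low) per plate / Plate: collagen-coated 384-well format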

A short description of assay [3]: H69AR cell proliferation blockers – human, duplicate replicates, primary screen (AID 580).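 Note: 100% = mean luminescence of untreated wells and 0% = no signal.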 The settings on record: H69AR lung tumor cells viability, ATP luminescence, 72 h; at 10 µM; stronger effect = lower value.
Assay [4] can be described thus: MRP1 drug-resistance reversers in H69AR cells – cell-based, doxorubicin co-treatment, pilot screen (AID 601;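 active = viability loss from added drug above about 55%, and viability with drug at most 40%, in both replicates, limit read from the data, passing the limit was not always enough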). The settings on record: CellTiter-Glo, 72 h, at 10 µM; for differential viability (reversal): stronger effect = higher value.
Assay [5] can be described thus: yeast transport mutant growth inhibition pilot in 384-well plates, post-Golgi transport modulator project (AID 636; in the data active = inhibition above about 31%). The settings on record: absorbance 615 nm, about 18 h, stronger effect = higher value.
Assay [6] in a line: growth suppression of yeast trafficking mutant, preliminary HTS, modulators of trafficking downstream of Golgi apparatus project, 1536-format plate, OD 615 nm (AID 637; in the data active = inhibition above about 30%). The conditions noted are these: yeast transport mutant growth, absorbance 615 nm, 18 h; stronger effect = higher value.
The mark [7] stands for this setting: H69AR cells + 2 uM doxorubicin, measured here: viability with 2 uM doxorubicin, stronger effect = lower value.
Setting [8] is: H69AR cells, compound alone cytotoxicity.

Active and inactive are the calls of the source.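 Rule for the calls, unless noted: active = viability at or under a set limit in both replicates, limit being median viability minus 3 SD (cut at about 48% in these data, passing the limit was not always enough); inconclusive = at or under the limit in just one replicate; inactive = at or above the limit in both replicates.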

The term viability denotes a read-out of living cells in per cent, often relative to untreated cells. As a reminder, the inhibition is the relative decrease from the control value, in per cent. As for `CCN1CCN(c2nc3c(c(=O)n(C)c(=O)n3C)n2CCSc2ncccn2)CC1`, the viability in assay [1] is 116% (inactive); in assay [2], 91.7% (inactive); in assay [3], 94.8% (inactive); in assay [4] (setting [7]) it was 87.8%; in assay [4] (setting [8]), 94.8%. For the same molecule, the differential viability (reversal) in assay [4] (H69AR cells + 2 uM doxorubicin) was 7% (inactive). The inhibition in assay [5] is -5.07% (inactive); in assay [6], -9.68% (inactive).

For `Cc1nc2c(-c3ccccc3)c(C)[nH]n2c(=O)c1Cl`, the viability in assay [1] was 93% (inactive); in assay [2] it was 72.7% (inactive); in assay [3], 77.5% (inactive); in assay [4] (setting [7]) it was 96.8%; in assay [4] (setting [8]) it was 77.5%. For the same molecule, the differential viability (reversal) in assay [4] (H69AR cells + 2 uM doxorubicin) was -19.2% (inactive). Besides, the inhibition in assay [5] was -0.55% (inactive); in assay [6] it was 11.8% (inactive).

Take `Cc1nc2ncnn2c(N2CCC(C(=O)NCC3CCCO3)CC2)c1Cc1ccccc1` (centres undefined): the viability is 136% (inactive) in assay [1]; 97.1% (inactive) in assay [2]; 89.5% (inactive) in assay [3]; 96.3% in assay [4] (setting [7]); 89.5% in assay [4] (setting [8]). Besides, the differential viability (reversal) in assay [4] (H69AR cells + 2 uM doxorubicin) is -6.76% (inactive). Further, the figures for the inhibition in assay [5] and in assay [6] were -3.7% (inactive) and -4.55% (inactive), respectively.

Take `COC(=O)c1ccc(CSc2nc3ccccc3s2)o1`: the viability was 101% (inactive) in assay [1]; 88.7% (inactive) in assay [2]; 85% (inactive) in assay [3]; 104% in assay [4] (setting [7]); 85% in assay [4] (setting [8]). In addition, the differential viability (reversal) in assay [4] (H69AR cells + 2 uM doxorubicin) was -19.3% (inactive). In addition, the inhibition in assay [5] is -4.93% (inactive); in assay [6] it was -3.09% (inactive).

`CC1(C)CC(=O)C2=C(C1)N(CC1CCCO1)C(=O)C2(O)C(F)(F)F` (centres undefined): the viability is 98% (inactive) in assay [1]; 97.5% (inactive) in assay [2]; 101% (inactive) in assay [3]; 97.7% in assay [4] (setting [7]); 101% in assay [4] (setting [8]). Moreover, in assay [4] (H69AR cells + 2 uM doxorubicin), the differential viability (reversal) was 3.08% (inactive). For the same molecule, the inhibition in assay [5] is -5.95% (inactive); in assay [6] it was -6.36% (inactive).

For `COc1ccc(Nc2nc(-c3sc(N)nc3C)cs2)cc1`, the viability in assay [1] is 93% (inactive); in assay [2], 92.9% (inactive); in assay [3] it was 80.2% (inactive); in assay [4] (setting [7]) it was 85.3%; in assay [4] (setting [8]), 80.2%. In addition, the differential viability (reversal) in assay [4] (H69AR cells + 2 uM doxorubicin) was -5.13% (inactive). Further, the results for the inhibition in assay [5] and in assay [6] were -8.24% (inactive) and 0.73% (inactive), respectively.

For the molecule `Cc1oncc1C(=O)Nc1ccc(C(F)(F)F)cc1`, the viability in assay [1] is 87% (inactive); in assay [2] it was 69.8% (inactive); in assay [3], 97.2% (inactive); in assay [4] (setting [7]) it was 87.8%; in assay [4] (setting [8]), 97.2%. Besides, the differential viability (reversal) in assay [4] (H69AR cells + 2 uM doxorubicin) was 9.38% (inactive). For the same molecule, the values for the inhibition in assay [5] and in assay [6] were -1.69% (inactive) and -0.83% (inactive), respectively.

`CCOc1ccccc1-n1c(SCC(=O)NC2CCCC2)nnc1-c1ccoc1C`: the viability is 77% (inactive) in assay [1]; 97% (inactive) in assay [2]; 93% (inactive) in assay [3]; 91.3% in assay [4] (setting [7]); 93% in assay [4] (setting [8]). In assay [4] (H69AR cells + 2 uM doxorubicin), the differential viability (reversal) is 1.66% (inactive). The inhibition in assay [5] is 0.91% (inactive); in assay [6], -4.92% (inactive).

As to `Nc1ncnc2nc(Sc3ccc(Cl)cc3)[nH]c12`, the viability in assay [1] was 99% (inactive); in assay [2], 96.1% (inactive); in assay [3], 98.6% (inactive); in assay [4] (setting [7]), 91.1%; in assay [4] (setting [8]), 98.6%. Besides, in assay [4] (H69AR cells + 2 uM doxorubicin), the differential viability (reversal) was 7.52% (inactive). Besides, the inhibition was 0.52% (inactive) in assay [5] and 4.59% (inactive) in assay [6].

Take `COc1cccc(NC(=O)N(CCCN2CCOCC2)C(C)c2cc3cccc(OC)c3o2)c1` (centres undefined): the viability was 65% (inactive) in assay [1]; 99.9% (inactive) in assay [2]; 93.2% (inactive) in assay [3]; 96.6% in assay [4] (setting [7]); 93.2% in assay [4] (setting [8]). Moreover, the differential viability (reversal) in assay [4] (H69AR cells + 2 uM doxorubicin) is -3.43% (inactive). For the same molecule, the inhibition in assay [5] was -8.08% (inactive); in assay [6], -0.55% (inactive).

With `O=C(c1cccs1)N(Cc1ccco1)Cc1cc2ccccc2[nH]c1=O`, the viability in assay [1] was 86% (inactive); in assay [2], 110% (inactive); in assay [3], 82.2% (inactive); in assay [4] (setting [7]), 88.7%; in assay [4] (setting [8]), 82.2%. Besides, the differential viability (reversal) in assay [4] (H69AR cells + 2 uM doxorubicin) was -6.47% (inactive). Further, the inhibition in assay [5] was 4.19% (inactive); in assay [6] it was -4.91% (inactive).

As for `CCOC(=O)C1CCCN(C(=O)Cc2ccc(OC)c(OC)c2)C1` (centres undefined), the viability is 81% (inactive) in assay [1]; 99.5% (inactive) in assay [2]; 94.5% (inactive) in assay [3]; 91.8% in assay [4] (setting [7]); 94.5% in assay [4] (setting [8]). Besides, the differential viability (reversal) in assay [4] (H69AR cells + 2 uM doxorubicin) was 2.69% (inactive). The inhibition in assay [5] is -6.85% (inactive); in assay [6], 1.09% (inactive).

As for `CC(C)(Oc1ccc(Cl)cc1)C(=O)NCc1ccncc1`, the viability in assay [1] was 111% (inactive); in assay [2] it was 105% (inactive); in assay [3], 94.2% (inactive); in assay [4] (setting [7]), 88.7%; in assay [4] (setting [8]), 94.2%. Besides, the differential viability (reversal) in assay [4] (H69AR cells + 2 uM doxorubicin) was 5.47% (inactive). For the same molecule, the inhibition in assay [5] was -6.89% (inactive); in assay [6] it was -12.2% (inactive).

As to `COc1ccc(CC(=O)Nc2c3c(nn2-c2cccc(Cl)c2)CS(=O)C3)cc1` (centres undefined), the viability in assay [1] is 111% (inactive); in assay [2], 95.6% (inactive); in assay [3] it was 104% (inactive); in assay [4] (setting [7]) it was 89.5%; in assay [4] (setting [8]), 104%. For the same molecule, in assay [4] (H69AR cells + 2 uM doxorubicin), the differential viability (reversal) was 14.5% (inactive). Besides, the inhibition in assay [5] was -2.73% (inactive); in assay [6], -1.97% (inactive).

Take `COc1ccc(CN(Cc2cc3cc4c(cc3[nH]c2=O)OCO4)C(=O)NC2CCCCC2)cc1`: the viability is 85% (inactive) in assay [1]; 63.9% (inactive) in assay [2]; 96.9% (inactive) in assay [3]; 96% in assay [4] (setting [7]); 96.9% in assay [4] (setting [8]). In addition, the differential viability (reversal) in assay [4] (H69AR cells + 2 uM doxorubicin) is 0.835% (inactive). Also, the inhibition was 1.22% (inactive) in assay [5] and -1.27% (inactive) in assay [6].

Regarding `CN(C)C(CNC(=O)Nc1cccc(Cl)c1)c1cccnc1` (centres undefined), the viability in assay [1] is 77% (inactive); in assay [2] it was 96.6% (inactive); in assay [3], 90.6% (inactive); in assay [4] (setting [7]) it was 81.7%; in assay [4] (setting [8]), 90.6%. The differential viability (reversal) in assay [4] (H69AR cells + 2 uM doxorubicin) is 8.96% (inactive). Besides, the inhibition in assay [5] is -3.42% (inactive); in assay [6] it was 2.18% (inactive).

As to `CS(=O)(=O)N1CCc2cc(S(=O)(=O)Nc3ccc4oc5c(c4c3)CCCC5)ccc21`, the viability in assay [1] is 76% (inactive); in assay [2] it was 43.3% (inactive); in assay [3], 88.9% (inactive); in assay [4] (setting [7]), 103%; in assay [4] (setting [8]), 88.9%. Moreover, in assay [4] (H69AR cells + 2 uM doxorubicin), the differential viability (reversal) is -13.8% (inactive). For the same molecule, the inhibition in assay [5] was -2.47% (inactive); in assay [6], 0% (inactive).

Take `COCCn1nnnc1C(c1ccccc1OC)N1CCc2ccccc2C1` (centres undefined): the viability in assay [1] is 119% (inactive); in assay [2], 103% (inactive); in assay [3] it was 82.1% (inactive); in assay [4] (setting [7]), 88.8%; in assay [4] (setting [8]), 82.1%. Further, the differential viability (reversal) in assay [4] (H69AR cells + 2 uM doxorubicin) was -6.74% (inactive). Besides, the inhibition in assay [5] was -8.24% (inactive); in assay [6], -6.36% (inactive).
